Experiments:
[1] = Initial rates of formation of metabolic intermediate Cytochrome P-450 at compound concentration of 30 uM; assay type: ADME
How it was run: (§1)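 Rabbit liver microsomes at 2 mg protein/mL with 0.1 mM EDTA, 37 °C, substrate 30 μM. Complex formation started with 0.4 mM NADPH and followed by dual-wavelength absorbance, 457 vs 500 nm. Initial rate is the initial slope, ΔA×10^4 per nmol P-450 per min. Extent is the plateau absorbance. Lag is the time from NADPH addition to first 457-nm chromophore. Triplicate or single runs.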

[2] = Extent rates of formation of metabolic intermediate Cytochrome P-450 at compound concentration of 30 uM; assay type: ADME; how it was run: as §1
[3] = target: T1, Cytochrome P450 2C19 (Homo sapiens, UniProt P33261); assay: Percent inhibition of formation of metabolic intermediate complex between Cytochrome P450 and compound 1a (30 uM) on extent, on pre-incubation with compound concentration of 5 uM; assay type: ADME, Oryctolagus cuniculus; settings: rabbit, probe compound 1a (30 uM)
T1 sequence (P33261 whole entry): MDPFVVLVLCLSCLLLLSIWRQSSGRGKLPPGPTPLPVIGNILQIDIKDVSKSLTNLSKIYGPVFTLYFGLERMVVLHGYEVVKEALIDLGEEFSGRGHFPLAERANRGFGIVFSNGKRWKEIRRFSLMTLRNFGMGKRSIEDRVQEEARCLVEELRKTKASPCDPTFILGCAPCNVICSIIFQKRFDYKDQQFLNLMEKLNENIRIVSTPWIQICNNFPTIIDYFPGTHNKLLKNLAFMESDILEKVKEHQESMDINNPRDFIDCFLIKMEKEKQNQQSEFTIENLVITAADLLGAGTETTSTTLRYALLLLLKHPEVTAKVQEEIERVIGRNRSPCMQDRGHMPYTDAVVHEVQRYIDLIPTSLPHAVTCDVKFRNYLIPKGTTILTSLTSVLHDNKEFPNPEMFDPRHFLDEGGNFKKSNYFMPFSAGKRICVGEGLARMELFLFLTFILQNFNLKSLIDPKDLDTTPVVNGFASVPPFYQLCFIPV
How it was run: (§2)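 Hepatic microsomes came from male Dutch rabbits, fasted 24 h. They were diluted to 2 mg protein/mL in 50 mM Tris-Cl with 150 mM KCl, 10 mM MgSO4 and 0.1 mM EDTA, with NADPH added, at 37 °C. Microsomes were preincubated with racemic hydroxylamine 2, then 30 µM 1a or 30 µM racemic 2 was added. Complex formation was followed as ΔA457–500 nm, and inhibition of rate and extent (plateau) was calculated.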

[4] = target: T1, Cytochrome P450 2C19; assay: Percent inhibition of formation of metabolic intermediate complex between Cytochrome P450 and compound 1ab (30 uM) initially, following incubation at compound concentration of 20 uM; assay type: ADME, Oryctolagus cuniculus; settings: rabbit, probe compound 1ab (30 uM)
How it was run: (§3)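 Rabbit liver microsomes (2 mg protein/mL; Tris-Cl/KCl/MgSO4 buffer, 0.1 mM EDTA) plus NADPH, at 37 °C, were preincubated with racemic or enantiomeric amine 1. The 457-nm complex was monitored until it plateaued (6–8 min), then racemic hydroxylamine 2 was added. Initial rate and plateau extent of complex formation came from dual-wavelength ΔA457–500 nm versus time tracings.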

[5] = target: T1, Cytochrome P450 2C19; assay: Percent inhibition of formation of metabolic intermediate complex between Cytochrome P450 and compound 1ab (30 uM) on extent, following incubation at compound concentration of 20 uM; assay type: ADME, Oryctolagus cuniculus; settings: rabbit, probe compound 1ab (30 uM); how it was run: as §3
[6] = target: T1, Cytochrome P450 2C19; assay: Percent inhibition of formation of metabolic intermediate complex between Cytochrome P450 and compound 1b (30 uM) on extent, following incubation at compound concentration of 20 uM; assay type: ADME, Oryctolagus cuniculus; settings: rabbit, probe compound 1b (30 uM); how it was run: as §3
[7] = target: T1, Cytochrome P450 2C19; assay: Percent inhibition of formation of metabolic intermediate complex between Cytochrome P450 and compound 1a (30 uM) on extent, following incubation at compound concentration of 30 uM; assay type: ADME, Oryctolagus cuniculus; settings: rabbit
[8] = target: T1, Cytochrome P450 2C19; assay: Percent inhibition of formation of metabolic intermediate complex between Cytochrome P450 and compound 1a (30 uM) on extent, following incubation at compound concentration of 5 uM; assay type: ADME, Oryctolagus cuniculus; settings: rabbit, probe compound 1a (30 uM); how it was run: as §2
[9] = target: T1, Cytochrome P450 2C19; assay: Percent inhibition of formation of metabolic intermediate complex between Cytochrome P450 and compound 1a (30 uM) on extent, on pre-incubation with compound concentration of 0 uM; assay type: ADME, Oryctolagus cuniculus; settings: rabbit, probe compound 1a (30 uM); how it was run: as §2
[10] = target: T1, Cytochrome P450 2C19; assay: Percent inhibition of formation of metabolic intermediate complex between Cytochrome P450 and compound 1a (30 uM) on extent, on pre-incubation with compound concentration of 15 uM; assay type: ADME, Oryctolagus cuniculus; settings: rabbit, probe compound 1a (30 uM); how it was run: as §2
[11] = target: T1, Cytochrome P450 2C19; assay: Percent inhibition of formation of metabolic intermediate complex between Cytochrome P450 and compound 1a (30 uM) on extent, on pre-incubation with compound concentration of 30 uM; assay type: ADME, Oryctolagus cuniculus; settings: rabbit, probe compound 1a (30 uM); how it was run: as §2
[12] = target: T1, Cytochrome P450 2C19; assay: Percent inhibition of formation of metabolic intermediate complex between Cytochrome P450 and compound 1a (30 uM) initially, following incubation at compound concentration of 15 uM; assay type: ADME, Oryctolagus cuniculus; settings: rabbit, probe compound 1a (30 uM)
How it was run: (§4)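 Inverse cross-inhibition in NADPH-supplemented rabbit liver microsomes at 37 °C. Preincubation with racemic hydroxylamine at 0–30 μM, monitoring 457-nm complex formation. The amine was then added at 30 μM, or racemic hydroxylamine at 30 μM. Initial rate and plateau extent were taken from ΔA457–500 nm tracings. Percent inhibition is relative to incubation in fresh microsomes.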

[13] = target: T1, Cytochrome P450 2C19; assay: Percent inhibition of formation of metabolic intermediate complex between Cytochrome P450 and compound 1a (30 uM) initially, following incubation at compound concentration of 20 uM; assay type: ADME, Oryctolagus cuniculus; settings: rabbit, probe compound 1a (30 uM)
[14] = target: T1, Cytochrome P450 2C19; assay: (§5) Percent inhibition of formation of metabolic intermediate complex between Cytochrome P450 and compound 1a (30 uM) initially, following incubation at compound concentration of 30 uM; assay type: ADME, Oryctolagus cuniculus; settings: rabbit, probe compound 1a (30 uM); how it was run: as §4
[15] = target: T1, Cytochrome P450 2C19; assay: as §5; assay type: ADME, Oryctolagus cuniculus; settings: rabbit, probe compound 1a (30 uM); how it was run: as §4; remark: listed apart in the source
[16] = target: T1, Cytochrome P450 2C19; assay: Percent inhibition of formation of metabolic intermediate complex between Cytochrome P450 and compound 1a (30 uM) initially, following incubation at compound concentration of 5 uM; assay type: ADME, Oryctolagus cuniculus; settings: rabbit, probe compound 1a (30 uM); how it was run: as §4
[17] = target: T1, Cytochrome P450 2C19; assay: Percent inhibition of formation of metabolic intermediate complex between Cytochrome P450 and compound 1a (30 uM) initially, on pre-incubation with compound concentration of 0 uM; assay type: ADME, Oryctolagus cuniculus; settings: rabbit, probe compound 1a (30 uM); how it was run: as §4
[18] = target: T1, Cytochrome P450 2C19; assay: Percent inhibition of formation of metabolic intermediate complex between Cytochrome P450 and compound 1a (30 uM) initially, on pre-incubation with compound concentration of 15 uM; assay type: ADME, Oryctolagus cuniculus; settings: rabbit, probe compound 1a (30 uM); how it was run: as §4
[19] = target: T1, Cytochrome P450 2C19; assay: Percent inhibition of formation of metabolic intermediate complex between Cytochrome P450 and compound 1a (30 uM) initially, on pre-incubation with compound concentration of 30 uM; assay type: ADME, Oryctolagus cuniculus; settings: rabbit, probe compound 1a (30 uM); how it was run: as §4
[20] = target: T1, Cytochrome P450 2C19; assay: Percent inhibition of formation of metabolic intermediate complex between Cytochrome P450 and compound 1a (30 uM) on extent, following incubation at compound concentration of 0 uM; assay type: ADME, Oryctolagus cuniculus; settings: rabbit, probe compound 1a (30 uM); how it was run: as §2
[21] = target: T1, Cytochrome P450 2C19; assay: Percent inhibition of formation of metabolic intermediate complex between Cytochrome P450 and compound 1a (30 uM) on extent, following incubation at compound concentration of 15 uM; assay type: ADME, Oryctolagus cuniculus; settings: rabbit, probe compound 1a (30 uM); how it was run: as §2
[22] = target: T1, Cytochrome P450 2C19; assay: Percent inhibition of formation of metabolic intermediate complex between Cytochrome P450 and compound 1a (30 uM) on extent, following incubation at compound concentration of 20 uM; assay type: ADME, Oryctolagus cuniculus; settings: rabbit, probe compound 1a (30 uM)

`COc1cc(C[C@@H](C)NO)c(OC)cc1C.COc1cc(C[C@H](C)NO)c(OC)cc1C` showed a Rate [1] of 154, a Rate [2] of 131 and an inhibition at 5 µM [3] of 43%. For the same molecule, the inhibition at 20 µM [4] was 30%, the inhibition at 20 µM [5] was 12% and the inhibition at 20 µM [6] was 13%. The Inhibition ([7]; 30 µM) was 66%, the inhibition at 30 µM ([7]; probe compound 1a (30 uM)) was 73% and the inhibition at 5 µM [8] was 39%. For the same molecule, the inhibition at 0 uM [9] was 0%, the inhibition at 15 µM [10] was 100% and the inhibition at 30 µM [11] was 100%. The inhibition at 15 µM [12] was 51%, the inhibition at 20 µM [13] was 29% and the inhibition at 30 µM [14] was 72%. For the same molecule, the inhibition at 30 µM [15] was 74%, the inhibition at 5 µM [16] was 39% and the inhibition at 0 uM [17] was 0%. The inhibition at 15 µM [18] was 100%, the inhibition at 30 µM [19] was 100% and the inhibition at 0 uM [20] was 30%. For the same molecule, the inhibition at 15 µM [21] was 46% and the inhibition at 20 µM [22] was 27%.

Source: ChEMBL document CHEMBL1121797, “Studies on chiral interactions of 1-(2,5-dimethoxy-4-methylphenyl)-2-aminopropane and the corresponding N-hydroxy metabolites with cytochrome P-450” (J Med Chem, 1981)
